# Only some compounds are listed: those with a hit (about 3.1% of all), similar ones and a draw of the others.
# Insulin prom up – MIN6 insulin promoter up-regulation. MIN6 insulin promoter-GFP reporter, high-content imaging; stronger effect = higher value. z-score at 5 µM. 0.3% of 190,000 active;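 active means z-score above 3 at 5 µM with at least 500 cells counted in the well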
# RAM inhibit – inhibitors of the yeast RAM network. 1.8% of 190,000 active. inhibition, % at 50 µM. S. cerevisiae dse1pr::URA3 reporter, 5-FOA growth OD615, 2 d; analog-sensitive cbk1-as2 kinase mutant strain. AID 868;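 active means inhibition above a set limit, 3 SD over mean compound inhibition, cut at about 8.4% in these data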;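 further: 0% = DMSO-only wells with no growth and 100% = 10 µM 1-NA-PP1 full growth; inhibition rescues growth on 5-FOA so higher OD means more RAM inhibition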
# Insulin prom inh – TRM-6 insulin promoter activity inhibition; TRM-6 cells (human fetal islet line), insulin promoter-eGFP reporter, imaging; reporter expression induced with tamoxifen; inhibition, % at 2 µM; 0.9% of 130,000 active; AID 1273;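 active means inhibition above the mean plus 3 SD, with well images judged a real hit on visual review, cut at about 60% in these data, passing the limit was not always enough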
# BB579 growth dn – yeast BB579 growth reduction in restrictive medium; S. cerevisiae BB579 growth, OD615, 48 h; inhibition, % at 10 µM; 0.51% of 140,000 active; AID 804;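 active means inhibition above a set limit, 3 SD over the mean compound inhibition, cut at about 44% in these data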
#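 controls = amphotericin B 10 µg/mL, positive | assay system = DeaD yeast strain BB579 | schedule = 48 h compound exposure at 30 °C after 4 h preincubation | detection = OD615 turbidity measurement | medium = restrictive CSMM-D medium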
# Yeast lifespan up – yeast lifespan extension; 0.68% of 130,000 active; inhibition of the nicotinamide effect, % at 10 µM; S. cerevisiae growth with nicotinamide, OD615; deaD strain in restrictive glucose medium;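 active means inhibition above a set limit, placed 3 SD over the median of all compounds, cut at about 26% in these data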;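 further: 0% = nicotinamide-treated wells and 100% = cells grown without nicotinamide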
#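 Buffer or medium: CSMM-D glucose medium, restrictive; test system: modified budding yeast, DeaD strain; compound: single dose 10 µM compound, 0.25% DMSO; schedule: culture preincubation 4 h, compound exposure 48 h, both 30 °C; detection: optical density (absorbance) at 615 nm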
# Numbers without * were called inactive; . = not tested or not shown.
SMILES,Insulin prom up,RAM inhibit,Insulin prom inh,BB579 growth dn,Yeast lifespan up
CNCc1ccccc1OCc1ccc(F)cc1,-0.02,1.0,.,.,.
Cc1nnc(SC(C)C(=O)Nc2ccc(S(=O)(=O)N3CCCCCC3)cc2)s1 (configuration not stated),0.52,9.2*,.,-50.5,-20.9
CC(C)CC(NS(=O)(=O)c1ccc2c(c1)oc(=O)n2C)C(=O)NCc1cccnc1 (configuration not stated),0.04,-1.4,.,27.0,-11.6
O=C(Nc1ccccc1)N1CC=C(c2ccccc2)CC1,-0.82,0.1,75.0*,-8.8,-11.4
O=[N+]([O-])c1cc(Cc2ccccc2)cc(C=Nc2ccc(N3CCOCC3)cc2)c1O,-0.15,-0.1,-25.8,99.6*,-10.0
CCN(CC)c1ccc2cc(S(=O)(=O)c3ccc(Cl)cc3)c(=O)oc2c1,6.96*,4.6,-10.0,-35.0,5.0
COC(=O)c1ccccc1NC(=O)c1ccc(COc2cc(C)cc(C)c2)o1,0.52,11.2*,.,-33.7,-3.3
CCOC(=O)c1cnc(SC)nc1Nc1cccc2ccccc12,.,7.2,12.5,-2.0,.
COc1ccc(N=c2oc3c(OC)cccc3cc2C(=O)NCc2ccco2)cc1OC,-0.76,9.9*,.,-27.9,-6.6
O=C(O)c1cccc(-n2c(-c3cnccn3)n[nH]c2=S)c1,0.63,1.4,.,.,.
CCC(=O)Nc1cccc(NC(=O)c2ccccc2Br)c1,-0.03,1.7,.,15.3,-2.0
CNS(=O)(=O)c1ccc(NC(=O)Nc2cccc(F)c2)cc1,-0.17,0.6,.,.,.
Cc1cccc(C(=O)NNC(=O)c2ccccc2)c1,0.34,2.4,13.7,-42.1,-5.0
O=C(COc1ccccc1[N+](=O)[O-])Nc1cc(Cl)ccc1C(=O)O,0.71,0.4,.,.,.
Cn1c(=O)[nH]c(=O)c2c1nc(CN1CCN(c3cccc(Cl)c3)CC1)n2CCCc1ccccc1,-0.6,9.5*,.,-37.0,-8.6
CCCCC(NC(C)=O)c1nc2ccccc2n1CCC (configuration not stated),.,1.0,-37.1,-19.6,-5.1
COC(=O)c1ccccc1NC(=O)c1ccc(COc2ccc(C)c(C)c2)o1,0.4,10.2*,-31.4,-25.7,-23.0
O=C(NCc1ccco1)C(c1cccs1)N(Cc1ccccc1)C(=O)Cn1nnc2ccccc21 (configuration not stated),.,5.4,.,-84.9,-9.8
COc1ccccc1NC(=O)c1ccc(COc2ccccc2OC)o1,-0.24,5.4,-33.3,-32.2,-25.4
CCc1nnc(NC(=O)c2cccc(S(=O)(=O)N(C)c3ccccc3)c2)s1,0.57,2.1,-50.7,-91.3,71.5*
CCc1cc2c(SCC(=O)c3ccc(C)cc3)ncnc2s1,.,9.9*,-86.7,-42.5,.
O=C1OC(c2ccc(F)cc2)=N/C1=C\c1ccc(Br)o1,0.28,4.8,-35.7,.,.
Cc1[nH]nc2ncc(C(=O)c3ccccc3O)cc12,0.86,2.2,80.0*,-20.6,-20.7
CCC(=O)Nc1ccc(C(=O)CSc2nnc(-c3ccccc3F)n2CCc2ccccc2)cc1,0.2,7.2,-9.4,-27.5,0.8
Cc1c(Br)ccc(NC(=O)c2ccccc2[N+](=O)[O-])c1C,-0.23,7.0,-47.6,.,.
SMILES,Insulin prom up,RAM inhibit,Insulin prom inh,BB579 growth dn,Yeast lifespan up
C/C(=N\Nc1ccc([N+](=O)[O-])cc1)c1ccc(N)cc1,1.74,-1.6,6.2,96.8*,-9.6
CCSc1nc(N)c2c(C)c(C)sc2n1,.,2.4,77.8*,-69.6,.
O=S(=O)(c1ccc2oc3ccc(S(=O)(=O)N4CCCCC4)cc3c2c1)N1CCCCC1,-3.18,4.2,44.2,-22.9,-2.5
CCCCOc1ccc2c(C)cc(=O)oc2c1OCCCC,.,8.8*,6.7,0.8,.
N#C/C(=C\c1ccc(O)c([N+](=O)[O-])c1)C(=O)NCc1ccccc1,.,3.0,.,.,.
O=C(NCc1ccccn1)c1c(O)c2cccc3c2n(c1=O)CC3,0.65,-0.7,16.7,1.8,2.5
Cc1nn(-c2ccccc2)c(C)c1N,-0.44,0.7,75.0*,.,.
O=C(NCc1ccco1)C(c1ccco1)N(Cc1cccs1)C(=O)Cn1nnc2ccccc21 (configuration not stated),.,9.5*,-34.9,-46.4,.
CCN(CC)CCCC(C)Nc1c2ccc(Cl)cc2nc2ccc(OC)cc12 (configuration not stated),12.4*,.,.,.,.
c1ccc2c(c1)oc1c(Nc3ccc4c(c3)OCO4)ncnc12,.,3.6,15.2,-53.2,-8.3
COc1cccc(C2=NCCc3cc4c(cc32)OCO4)c1OC,-0.19,0.0,30.8,-52.0,7.1
CCn1ncc(Br)c1C(=O)Nc1cc(C(=O)OC)ccc1C(=O)OC,0.36,8.5*,.,-39.5,3.0
O=C(CSc1nnc(SCc2cccc3ccccc23)s1)Nc1ccc(C(=O)O)cc1,-1.78,3.8,-21.1,.,.
CCOc1ccc(/C=C/C(=O)c2cc(Br)ccc(=O)c2O)cc1,0.11,4.6,.,92.5*,3.7
COc1ccc(NCc2nc3ccccc3n2CCOc2ccccc2)cc1,0.01,0.1,18.2,22.2,55.8*
COCCCn1c(SCC(=O)Nc2nnc(C)s2)nnc1-c1ccoc1C,-0.63,1.4,.,-6.9,59.6*
CC1=C(/C=C/C(=O)O)C(C)(C)CCC1,0.68,-1.0,50.0,-1.8,28.2*
N#CCCN(C(=O)COc1ccc(Br)cc1F)c1ccc(F)cc1,-0.88,1.2,-114.3,.,.
Cc1ccc(NC(=O)c2ccc(CSc3ccccn3)cc2)c(O)c1,0.11,.,.,.,.
Cc1ccc(/C=C2/CCc3c([nH]c4ccccc34)C2=O)cc1,-0.17,2.5,-16.1,-28.1,-20.6
CCOc1cc(C(=O)Nc2cccc3ncccc23)cc(OCC)c1OCC,.,2.5,.,-0.7,-7.9
CCn1c(=O)cc(OCC(=O)NCCc2cccc(C)c2)c2ccccc21,-0.45,3.6,-129.4,.,.
CCOCCCNC(=O)c1ccc(OC)cc1,-0.63,-0.2,-36.4,-7.3,-9.8
Cc1ccn2cc(CCNC(=O)C3CC=CCC3C(=O)O)nc2c1 (configuration not stated),0.29,.,.,.,.
O=C(NN1C(=O)c2ccccc2C1=O)c1ccncc1,0.02,1.2,.,.,.
O=C(CSc1nnc(SCc2cccc3ccccc23)s1)c1ccc2c(c1)OCO2,-0.59,8.8*,-40.0,-35.8,-6.6
COc1ccc(Nc2nnc(Cc3ccccc3)c(=O)[nH]2)c(OC)c1,-0.16,1.5,85.7*,10.8,3.0
O=C(O)CC(NC(=O)c1sc2ccccc2c1Cl)c1ccc(OC2CCCC2)cc1 (configuration not stated),1.18,9.6*,63.6,.,.
O=C(NCC1(c2ccccc2)CCOCC1)c1cccs1,-0.28,1.0,.,.,.

# High-throughput results (PubChem)
